Source: ChEMBL document CHEMBL1132488, “On the bioactive conformation of NAN-190 (1) and MP3022 (2), 5-HT(1A) receptor antagonists” (J Med Chem, 1999)
One block for each compound: values may come before it.

Legend:
[1] = target: T1, 5-hydroxytryptamine receptor 1A (Rattus norvegicus, UniProt P19327); assay: Ability to displace [3H]8-OH-DPAT from 5-hydroxytryptamine 1A receptor
T1 sequence (P19327 whole entry): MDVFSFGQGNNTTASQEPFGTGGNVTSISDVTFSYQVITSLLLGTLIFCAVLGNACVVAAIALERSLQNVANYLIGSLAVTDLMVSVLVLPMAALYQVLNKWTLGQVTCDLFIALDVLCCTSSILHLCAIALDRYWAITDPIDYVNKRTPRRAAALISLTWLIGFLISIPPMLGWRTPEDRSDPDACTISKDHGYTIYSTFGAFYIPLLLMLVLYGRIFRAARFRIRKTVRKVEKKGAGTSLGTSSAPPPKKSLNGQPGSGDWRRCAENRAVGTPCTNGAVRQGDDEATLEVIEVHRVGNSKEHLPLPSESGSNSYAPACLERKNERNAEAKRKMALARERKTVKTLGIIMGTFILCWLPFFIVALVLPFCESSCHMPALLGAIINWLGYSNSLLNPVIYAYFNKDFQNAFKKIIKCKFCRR
How it was run: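 Rat hippocampal membranes, [3H]8-OH-DPAT radioligand. Ki from at least three competition experiments, each with 10–14 drug concentrations run in triplicate. Ki calculated with the Cheng–Prusoff equation.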

[2] = species: Rattus norvegicus; assay: Dose Inducing behavioral syndrome(FT: forepaw treading) by the compound in reserpine pretreated rats; format: functional
How it was run: (§1)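 Male Wistar rats (260–300 g), groups of 6, given reserpine 1 mg/kg sc 18 h before test. Compounds given ip as 1% Tween 80 suspension. FBP and FT rated 0–3 in 45-s sessions every 3 min, starting 3 min after dosing. Score summed over 5 periods (max 15 per symptom). Mean ± SEM; Newman–Keuls test.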

[3] = species: Rattus norvegicus; assay: Dose Inducing behavioral syndrome(FBP: flat body posture) by the compound in reserpine pretreated rats; format: functional; how it was run: as §1
[4] = species: Rattus norvegicus; assay: Effective dose of the required to inhibit symptoms produced by 8-OH-DPAT; format: functional
How it was run: (§2)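 Reserpinized male Wistar rats (reserpine 1 mg/kg sc, 18 h before), groups of 6. Compound given ip in 1% Tween 80 60 min before 8-OH-DPAT 5 mg/kg sc. FBP/FT rated 0–3 at 3, 6, 9, 12 and 15 min after agonist, summed (max 15). Mean ± SEM; Newman–Keuls test; ED50 with range.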

[5] = species: Rattus norvegicus; assay: Effect on 8-OH-DAPT- induced behavioral syndrome(FT: forepaw treading) by the compound in reserpine pretreated rats at a dose of 16; FT mean score; format: functional; how it was run: as §2
[6] = species: Rattus norvegicus; assay: Effect on 8-OH-DAPT- induced behavioral syndrome(FT: forepaw treading) by the compound in reserpine pretreated rats at a dose of 32; FT mean score; format: functional; how it was run: as §2
[7] = species: Rattus norvegicus; assay: Effect on 8-OH-DAPT- induced behavioral syndrome(FBP: flat body posture) by the compound in reserpine pretreated rats at a dose of 16; FBP mean score; format: functional; how it was run: as §2
[8] = species: Rattus norvegicus; assay: Effect on 8-OH-DAPT- induced behavioral syndrome(FT: forepaw treading) by the compound in reserpine pretreated rats at a dose of 8; FT mean score; format: functional; how it was run: as §2
[9] = species: Rattus norvegicus; assay: Induction of behavioral syndrome(FT: forepaw treading) by the compound in reserpine pretreated rats at a dose of 16; FT mean score; format: functional
How it was run: (§3)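 Male Wistar rats (260–300 g) were given reserpine 1 mg/kg sc in saline 18 h before testing. Test compound was then given alone ip as a 1% Tween 80 suspension (2 mL/kg). FBP and FT were each scored 0–3 and summed (maximum 15). n=6 per group; mean ± SEM; Newman–Keuls test.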

[10] = species: Rattus norvegicus; assay: Induction of behavioral syndrome(FT: forepaw treading) by the compound in reserpine pretreated rats at a dose of 32; FT mean score; format: functional; how it was run: as §3
[11] = species: Rattus norvegicus; assay: Induction of behavioral syndrome(FT: forepaw treading) by the compound in reserpine pretreated rats at a dose of 8; FT mean score; format: functional; how it was run: as §3
[12] = species: Rattus norvegicus; assay: Effect on 8-OH-DAPT- induced behavioral syndrome(FBP: flat body posture) by the compound in reserpine pretreated rats at a dose of 8; FBP mean score; format: functional; how it was run: as §2
[13] = species: Rattus norvegicus; assay: Induction of behavioral syndrome(FBP: flat body posture) by the compound in reserpine pretreated rats at a dose of 16; FBP mean score; format: functional; how it was run: as §1
[14] = species: Rattus norvegicus; assay: Induction of behavioral syndrome(FBP: flat body posture) by the compound in reserpine pretreated rats at a dose of 32; FBP mean score; format: functional; how it was run: as §3
[15] = species: Rattus norvegicus; assay: Induction of behavioral syndrome(FBP: flat body posture) by the compound in reserpine pretreated rats at a dose of 8; FBP mean score; format: functional; how it was run: as §3
[16] = test system: Rattus norvegicus; assay: Effect on 8-OH-DPAT-Induced LLR(lower lip retraction) in rats at a dose of 32 mg/kg; format: functional
How it was run: (§4)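 Male Wistar rats, groups of 6. Compound given ip in 1% Tween 80 45 min before 8-OH-DPAT 1 mg/kg sc. Lower incisor visibility scored 0/0.5/1 at 15, 30 and 45 min after agonist, summed (max 3). Mean ± SEM; Newman–Keuls test; ED50 with range.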

[17] = test system: Rattus norvegicus; assay: Induction of LLR(lower lip retraction) by the compound in rat at a dose of 8 mg/kg; LLR score; format: functional
How it was run: (§5)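 Male Wistar rats, groups of 6, given compound alone ip as 1% Tween 80 suspension. Lower incisor visibility scored 0/0.5/1 at 15, 30 and 45 min after dosing, summed (max 3 per rat). Mean ± SEM versus vehicle, Newman–Keuls test; ED50 with range.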

[18] = test system: Rattus norvegicus; assay: Effect on 8-OH-DPAT-Induced LLR(lower lip retraction) in rats at a dose of 16 mg/kg; format: functional; how it was run: as §4
[19] = test system: Rattus norvegicus; assay: Effect on 8-OH-DPAT-Induced LLR(lower lip retraction) in rats at a dose of 8 mg/kg; format: functional; how it was run: as §4
[20] = species: Rattus norvegicus; assay: Effect on 8-OH-DAPT- induced behavioral syndrome(FBP: flat body posture) by the compound in reserpine pretreated rats at a dose of 32; FBP mean score; format: functional; how it was run: as §2
[21] = test system: Rattus norvegicus; assay: Induction of LLR(lower lip retraction) by the compound in rats at a dose of 16 mg/kg; format: functional; how it was run: as §5
[22] = test system: Rattus norvegicus; assay: Induction of LLR(lower lip retraction) by the compound in rats at a dose of 32 mg/kg; format: functional; how it was run: as §5
[23] = species: Rattus norvegicus; assay: Dose Inducing behavioral syndrome(FBP: flat body posture) by the compound in reserpine pretreated rats.; format: functional; how it was run: as §1
[24] = species: Rattus norvegicus; assay: Dose Inducing behavioral syndrome(FT: forepaw treading) by the compound in reserpine pretreated rats.; format: functional; how it was run: as §1
[25] = species: Rattus norvegicus; assay: Effect on 8-OH-DAPT- induced behavioral syndrome(FT: forepaw treading) by the compound in reserpine pretreated rats at a dose of 2.; format: functional
[26] = species: Rattus norvegicus; assay: Effect on 8-OH-DAPT- induced behavioral syndrome(FBP: flat body posture) by the compound in reserpine pretreated rats at a dose of 2.; format: functional
[27] = species: Rattus norvegicus; assay: Effect on 8-OH-DAPT- induced behavioral syndrome(FBP: flat body posture) by the compound in reserpine pretreated rats at a dose of 4.; format: functional; how it was run: as §2
[28] = species: Rattus norvegicus; assay: Effect on 8-OH-DAPT- induced behavioral syndrome(FT: forepaw treading) by the compound in reserpine pretreated rats at a dose of 8.; format: functional; how it was run: as §2
[29] = species: Rattus norvegicus; assay: Induction of behavioral syndrome(FT: forepaw treading) by the compound in reserpine pretreated rats at a dose of 2.; format: functional
[30] = species: Rattus norvegicus; assay: Induction of behavioral syndrome(FT: forepaw treading) by the compound in reserpine pretreated rats at a dose of 4.; format: functional; how it was run: as §3
[31] = species: Rattus norvegicus; assay: Induction of behavioral syndrome(FT: forepaw treading) by the compound in reserpine pretreated rats at a dose of 8.; format: functional; how it was run: as §3
[32] = species: Rattus norvegicus; assay: Effect on 8-OH-DAPT- induced behavioral syndrome(FBP: flat body posture) by the compound in reserpine pretreated rats at a dose of 8.; format: functional; how it was run: as §2
[33] = species: Rattus norvegicus; assay: Induction of behavioral syndrome(FBP: flat body posture) by the compound in reserpine pretreated rats at a dose of 2.; format: functional; how it was run: as §1
[34] = species: Rattus norvegicus; assay: Induction of behavioral syndrome(FBP: flat body posture) by the compound in reserpine pretreated rats at a dose of 4.; format: functional; how it was run: as §3
[35] = species: Rattus norvegicus; assay: Induction of behavioral syndrome(FBP: flat body posture) by the compound in reserpine pretreated rats at a dose of 8.; format: functional; how it was run: as §3
[36] = test system: Rattus norvegicus; assay: Induction of LLR(lower lip retraction) by the compound in rats at a dose of 8 mg/kg; format: functional; how it was run: as §5
[37] = test system: Rattus norvegicus; assay: Effect on 8-OH-DPAT-Induced LLR(lower lip retraction) in rats at a dose of 4 mg/kg; format: functional; how it was run: as §4
[38] = test system: Rattus norvegicus; assay: Induction of LLR(lower lip retraction) by the compound in rats at a dose of 4 mg/kg; format: functional; how it was run: as §5
[39] = species: Rattus norvegicus; assay: Effect on 8-OH-DAPT- induced behavioral syndrome(FT: forepaw treading) by the compound in reserpine pretreated rats at a dose of 4.; format: functional; how it was run: as §2

Ki [1]: 34 nM
SMILES: O=C1c2ccccc2C(=O)N1C1CCC(N2CCc3ccccc3C2)CC1 (centres undefined)
ED50 [2]: 13.5 mg/kg
ED50 [3]: > 32 mg/kg
ED50 [4]: > 32 mg/kg
FT mean score [5]: 5.7
FT mean score [6]: 4.3
FBP mean score [7]: 10.3
FT mean score [8]: 7.5
FT mean score [9]: 0.1
FT mean score [10]: 0.1
FT mean score [11]: 0.1
FBP mean score [12]: 11
FBP mean score [13]: 0.5
FBP mean score [14]: 0.3
FBP mean score [15]: 0.3
LLR score [16]: 2.3
LLR score [17]: 0.1
LLR score [18]: 2.5
LLR score [19]: 2.3
FBP mean score [20]: 11.8
LLR score [21]: 0.2
LLR score [22]: 0.3

Ki [1]: 8 nM
SMILES: COc1ccccc1N1CCN(C2CCC(N3C(=O)c4ccccc4C3=O)CC2)CC1 (centres undefined)
ED50 [23]: 6.3
ED50 [24]: 2.3 mg/kg
ED50 [4]: 7.5 mg/kg
FT mean score [25]: 6.2
FBP mean score [26]: 9.8
FBP mean score [27]: 8.8
FT mean score [28]: 1
FT mean score [29]: 0.1
FT mean score [30]: 0.2
FT mean score [31]: 0.2
FBP mean score [32]: 5.6
FBP mean score [33]: 0.1
FBP mean score [34]: 0.2
FBP mean score [35]: 0.2
LLR score [36]: 1
LLR score [18]: 0.6
LLR score [37]: 2
LLR score [19]: 1.5
LLR score [38]: 1.3
LLR score [21]: 1.2
FT mean score [39]: 4.2
